According to ChEMBL document CHEMBL1153706, “Synthesis of 9-anilinoacridine triazines as new class of hybrid antimalarial agents” (Bioorg Med Chem Lett, 2009):

Tests used:
[1] = Selectivity index, ratio of IC50 for african green monkey (Cercopithecus aethiops) Vero cells to IC50 for chloroquine-sensitive Plasmodium falciparum 3D7; assay type: toxicity, cell-based; conditions: read-out: Ratio IC50
Summary of the method: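 Ratio of the Vero IC50 to the 3D7 IC50. Vero monkey kidney […] cells at 1 × 10⁴ cells/well exposed to varying compound concentrations for 72 h, MTT read-out, IC50 from non-linear regression. The 3D7 IC50 comes from a 72 h SYBR Green I fluorescence assay using twofold serial dilutions from 500 ng/ml.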

Plasmodium falciparum = experiment: Antimalarial activity against chloroquine-sensitive Plasmodium falciparum 3D7 after 72 hrs; assay type: functional, organism-based; conditions: 3D7, 72 h
Summary of the method: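 P. falciparum 3D7 cultured with 0.5% parasitaemia in a 2.5% cell suspension. Compounds are made up as 5 mg/ml DMSO stocks. Twofold serial dilutions (seven concentrations) start at 500 ng/ml, or 25 ng/ml for chloroquine, in duplicate wells. Incubated 72 h, then lysis buffer with SYBR Green I, 1 h at room temperature, fluorescence read. IC50 from non-linear regression dose–response curves.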

Plasmodium yoelii = experiment: Antimalarial activity against chloroquine-resistant Plasmodium yoelii N67 infected in Swiss mice (Mus musculus) assessed as suppression of parasitaemia at 100 mg/kg, peroral for 4 days; assay type: functional; conditions: N67, 96 h, route oral
Summary of the method: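 Swiss mice (22 2 g), groups of five, inoculated with 1 × 10⁶ parasitized RBC on day 0; dosed once daily days 0–3, orally, 0.1 ml aqueous suspension with a few drops of Tween 80. Parasitaemia read from thin blood smears between days 4 and 6; group mean used for percent suppression versus untreated controls; CQ-treated mice as reference.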

IC50 (Plasmodium falciparum)	SMILES	selectivity ratio [1]	inhibition in vivo at 100 mg/kg (Plasmodium yoelii)
22.1 nM	COc1ccc2nc3cc(Cl)ccc3c(Nc3ccc(Nc4nc(Nc5ccccc5)nc(N5CCN(C)CC5)n4)cc3)c2c1	146	
19.2 nM	CCN1CCN(c2nc(Nc3ccccc3)nc(Nc3ccc(Nc4c5ccc(Cl)cc5nc5ccc(OC)cc45)cc3)n2)CC1	164	
289 nM	CCCCNc1nc(Nc2ccccc2)nc(Nc2ccc(Nc3c4ccc(Cl)cc4nc4ccc(OC)cc34)cc2)n1	138	
17.5 nM	COc1ccc2nc3cc(Cl)ccc3c(Nc3ccc(Nc4nc(Nc5ccccc5)nc(NC5CCCC5)n4)cc3)c2c1	5010	
365 nM	COc1ccc2nc3cc(Cl)ccc3c(Nc3ccc(Nc4nc(NCCCO)nc(Nc5ccccc5)n4)cc3)c2c1	17.4	
4.27 nM	COc1ccc2nc3cc(Cl)ccc3c(Nc3ccc(Nc4nc(NN)nc(Nc5ccccc5)n4)cc3)c2c1	31.4	
119 nM	COc1ccc2nc3cc(Cl)ccc3c(Nc3ccc(Nc4nc(N)nc(Nc5ccc(F)cc5)n4)cc3)c2c1	37.1	
68.4 nM	COc1ccc2nc3cc(Cl)ccc3c(Nc3ccc(Nc4nc(N)nc(Nc5ccccc5)n4)cc3)c2c1	448	

Further lines, the compound ahead of its results:

SMILES	IC50 (Plasmodium falciparum)	selectivity ratio [1]	inhibition in vivo at 100 mg/kg (Plasmodium yoelii)
COc1ccc2nc3cc(Cl)ccc3c(Nc3ccc(Nc4nc(NCCN5CCOCC5)nc(Nc5ccccc5)n4)cc3)c2c1	6.97 nM	2900	96.6%
COc1ccc2nc3cc(Cl)ccc3c(Nc3ccc(Nc4nc(NCCCN5CCOCC5)nc(Nc5ccccc5)n4)cc3)c2c1	15.1 nM	61.4	
COc1ccc2nc3cc(Cl)ccc3c(Nc3ccc(Nc4nc(NCCN(C)C)nc(Nc5ccccc5)n4)cc3)c2c1	7.95 nM	160	49%
CCN(CC)CCNc1nc(Nc2ccccc2)nc(Nc2ccc(Nc3c4ccc(Cl)cc4nc4ccc(OC)cc34)cc2)n1	21.8 nM	137	
COc1ccc2nc3cc(Cl)ccc3c(Nc3ccc(Nc4nc(NCCCN(C)C)nc(Nc5ccccc5)n4)cc3)c2c1	4.21 nM	295	95.7%
COc1ccc2nc3cc(Cl)ccc3c(Nc3ccc(Nc4nc(NCCO)nc(Nc5ccccc5)n4)cc3)c2c1	9.46 nM	755	58.5%
COc1ccc2nc3cc(Cl)ccc3c(Nc3ccc(Nc4nc(Nc5ccc(F)cc5)nc(N5CCN(C)CC5)n4)cc3)c2c1	49.4 nM	210	
CCN1CCN(c2nc(Nc3ccc(F)cc3)nc(Nc3ccc(Nc4c5ccc(Cl)cc5nc5ccc(OC)cc45)cc3)n2)CC1	65.6 nM	193	
COc1ccc2nc3cc(Cl)ccc3c(Nc3ccc(Nc4nc(NCCN(C)C)nc(Nc5ccc(F)cc5)n4)cc3)c2c1	40.1 nM	28.1	
CCN(CC)CCNc1nc(Nc2ccc(F)cc2)nc(Nc2ccc(Nc3c4ccc(Cl)cc4nc4ccc(OC)cc34)cc2)n1	27.9 nM	155	95.4%
COc1ccc2nc3cc(Cl)ccc3c(Nc3ccc(Nc4nc(NCCCN(C)C)nc(Nc5ccc(F)cc5)n4)cc3)c2c1	35.2 nM	99.8	
COc1ccc2nc3cc(Cl)ccc3c(Nc3ccc(Nc4nc(NCCN5CCOCC5)nc(Nc5ccc(F)cc5)n4)cc3)c2c1	20.1 nM	3090	98.7%
COc1ccc2nc3cc(Cl)ccc3c(Nc3ccc(Nc4nc(NCCCN5CCOCC5)nc(Nc5ccc(F)cc5)n4)cc3)c2c1	45.1 nM	1560	
CNc1nc(Nc2ccc(F)cc2)nc(Nc2ccc(Nc3c4ccc(Cl)cc4nc4ccc(OC)cc34)cc2)n1	116 nM	336	
CCN(CC)CCCC(C)Nc1ccnc2cc(Cl)ccc12 (stereo unspecified) [CHLOROQUINE]			99.9%
